In ChEMBL document CHEMBL4513216, “Probing the Open Global Health Chemical Diversity Library for Multistage-Active Starting Points for Next-Generation Antimalarials” (ACS Infect Dis, 2020):

Experiment: Toxicity liver stage against HepG2, at 10uM
Type: cell-based
Set-up: test concentration 10 uM, cell line HepG2-A16-CD81EGFP
Conditions: human, HepG2-A16-CD81EGFP cells; read-out: INHIBITION
How it was run: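 Uninfected HepG2-A16-CD81EGFP cells, 3 × 10^3 per well, 1536-well, plated on prespotted compound at 10 μM final, parasite-free screening media added to match infected plates; puromycin 10 μM positive, DMSO 0.5% negative; run in parallel with 48 h PbLuc assay at 37 °C, 5% CO2; viability by CellTiter-Glo luminescence, normalized to controls.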

OC(CN1CCN(Cc2nc(C3CC3)no2)CC1)c1ccccc1 (stereo not given)
cytotoxicity at 10 µM: -10.9%

COc1ccccc1C1SCC(=O)Nc2c1c(=O)[nH]n2C1CCOCC1 (stereo not given)
cytotoxicity at 10 µM: -5.43%

Fc1ccc(CNCc2nnc3n2CC(C(F)(F)F)CC3)cc1 (stereo not given)
cytotoxicity at 10 µM: 6.71%

O=C(c1ccc(=O)[nH]n1)N1CCCC(O)(CN2CCC(F)(F)CC2)CC1 (stereo not given)
cytotoxicity at 10 µM: -8.71%

CC(C)(C)c1cnc(CN2C(=O)CC3(CCSC3)C2=O)o1 (stereo not given)
cytotoxicity at 10 µM: 7.28%

Cc1cnn(CCNCc2csc(-c3ccccc3)n2)c1
cytotoxicity at 10 µM: -9.48%

CN(C)c1nccnc1C1CCN(C(=O)C2(C)CCCCN2C)CC1 (stereo not given)
cytotoxicity at 10 µM: 10%

CCn1c(NCc2cccnc2)nc2c(C)nn(C)c2c1=O
cytotoxicity at 10 µM: 5.17%

CN(Cc1nncn1C)c1nccc(N2CCC(O)CC2)n1
cytotoxicity at 10 µM: -1.78%

c1cc(N2CCCCC2)ccc1-c1noc(CN2CCOCC2)n1
cytotoxicity at 10 µM: -1.59%

CC(O)CN1CCN(C(=O)c2ccc(CN(C)C)cc2)CC1 (stereo not given)
cytotoxicity at 10 µM: -8.09%

Cc1nc(N(C)C)nc(C)c1NS(=O)(=O)c1ccccc1Cl
cytotoxicity at 10 µM: 4.22%

Cc1nc(C)n(C2CCCN(C(=O)c3cncnc3C)C2)n1 (stereo not given)
cytotoxicity at 10 µM: -2.48%

Cc1nc2c(c(N3CCCC(OCc4ccccn4)C3)n1)CCNCC2 (stereo not given)
cytotoxicity at 10 µM: 0.383%

CC(=O)N1[C@H](CN(C)C)C[C@@H]2CN(C(=O)c3occc3C)CC[C@@H]21
cytotoxicity at 10 µM: 0.847%

Cn1c(C(F)(F)F)nn(CCNC(=O)CCc2ccccc2)c1=O
cytotoxicity at 10 µM: 10.7%

CC(c1nc(C2CC2)no1)N1CCc2c(ncn2C)C1 (stereo not given)
cytotoxicity at 10 µM: 1.09%

COc1cc(NCc2ccncc2)c(-c2nn[nH]n2)cc1OC
cytotoxicity at 10 µM: 7.91%

O=C(NCCNc1ncccn1)N(Cc1ccc(F)cc1F)C1CC1
cytotoxicity at 10 µM: -2.84%

COc1cccc(N2CCN(C(=O)C(O)c3cccc(Cl)c3)CC2=O)c1 (stereo not given)
cytotoxicity at 10 µM: -11.2%

NC(=O)c1cccc(CS(=O)(=O)CC(O)Cn2cccn2)c1 (stereo not given)
cytotoxicity at 10 µM: -2.45%

CC1COCCN1C(=O)c1ccc(=O)n(Cc2ccccc2)n1 (stereo not given)
cytotoxicity at 10 µM: -1.19%

CC(C)N1CCOCC2(CCCN(C(=O)CCc3cccnc3)C2)C1 (stereo not given)
cytotoxicity at 10 µM: 2.66%

CNS(=O)(=O)c1cccc(CNC(=O)c2cnn(C)c2C)c1
cytotoxicity at 10 µM: 0.857%

CCc1nc(CN2CCCC(N(C)CCn3cncn3)C2)no1 (stereo not given)
cytotoxicity at 10 µM: -6.5%

Fc1ccc(CN2CCO[C@H]3[C@H](OCc4ccncc4)CC[C@@H]32)cc1
cytotoxicity at 10 µM: -26.7%

Cc1ccc(N2CCC3(CCN(C(=O)c4ccsc4)C3)CC2)nn1
cytotoxicity at 10 µM: -0.0395%

Cc1nn(C(C)C)c(C)c1NC(=O)c1ccncc1
cytotoxicity at 10 µM: -17.3%

CCc1ccccc1OCCN(C)C(=O)CCN1CCCCO1
cytotoxicity at 10 µM: -57.1%

Cc1nnc(CN(Cc2ccccc2Cl)C2CCCC2)o1
cytotoxicity at 10 µM: 0.256%

Cc1cnn(Cc2ccc(NC(=O)N3CCCCC3CO)cc2)c1 (stereo not given)
cytotoxicity at 10 µM: 56.1%

Cc1ccc(NC2CCN(C(=O)CCc3ccccc3)CC2)nn1
cytotoxicity at 10 µM: -10.5%

c1cnc(-c2nn3c(CN4CCCCC4)nnc3s2)cn1
cytotoxicity at 10 µM: 5.31%

O=S(=O)(c1ccccc1)N1C[C@@H]2COC[C@]2(COCC2CC2)C1
cytotoxicity at 10 µM: 10.2%

CC(C)Cn1cc(NCc2cscn2)cn1
cytotoxicity at 10 µM: 3.86%

O=C(c1n[nH]cc1Cl)N1CCOCC1
cytotoxicity at 10 µM: 9.02%

CCc1c(C)nc2n(c1=O)CC(C(=O)NCc1cccs1)CS2 (stereo not given)
cytotoxicity at 10 µM: 15.2%

CN(C)C[C@H]1OC[C@@H]2CCN(S(=O)(=O)c3ccc(F)cc3)C[C@@H]21
cytotoxicity at 10 µM: -85.7%

NC(=O)C1CCN(c2nc3nccc(-c4ccncc4)c3c(=O)[nH]2)CC1
cytotoxicity at 10 µM: 6.09%

Cc1nc(COC[C@@]23CCC[C@@H]2CN(CC2CCOCC2)C3)cs1
cytotoxicity at 10 µM: 7.98%

Cc1ccoc1C(=O)NCCS(=O)(=O)N1CCSCC1
cytotoxicity at 10 µM: -2.65%

CN(CCC(F)(F)F)C(=O)[C@H]1CSCN1C(=O)OC(C)(C)C
cytotoxicity at 10 µM: -9.39%

CCc1ocnc1C(=O)N1CCC(n2cc(-c3ccsc3)nn2)CC1
cytotoxicity at 10 µM: 1.47%

CNc1nc2c(s1)C(c1ccccc1Cl)CC(=O)N2 (stereo not given)
cytotoxicity at 10 µM: 2.82%

Cc1ccc(C(=O)NCCSCc2cccs2)cn1
cytotoxicity at 10 µM: -3.95%

O=C(CCc1c[nH]cn1)N1CC[C@@H](c2ccc3ccccc3c2)[C@H](O)C1
cytotoxicity at 10 µM: -4.04%

Cc1nc(C)n(CC2CCCN2CC(=O)NCCc2ccsc2)n1 (stereo not given)
cytotoxicity at 10 µM: 0.932%

CCc1cc(CN2C[C@@H]3CC[C@H]2CN(C2Cc4ccccc4C2)C3)on1
cytotoxicity at 10 µM: 0.998%

c1ccc(CCN2CCOC3(CCc4ccccc43)C2)nc1 (stereo not given)
cytotoxicity at 10 µM: -4%

O=C1Nc2ccccc2CNC12CCN(CC1CCCC1)CC2
cytotoxicity at 10 µM: 6.39%

Cc1nc(C)c(C(=O)N2CCc3ccc(F)cc3C2C)o1 (stereo not given)
cytotoxicity at 10 µM: -1.65%

Cc1ncc(CN(C)Cc2nc3cc(Cl)ccc3n2C)s1
cytotoxicity at 10 µM: -42.9%

Cc1cnn(CC2CN(CC(=O)N3CCc4ccccc43)CCO2)c1 (stereo not given)
cytotoxicity at 10 µM: -0.77%

CC(C)COC1CCN(S(=O)(=O)Cc2cccc(F)c2)CC1
cytotoxicity at 10 µM: -2.11%

COc1cccc(CC(=O)N2CCCN(c3ccnc(C)c3)CC2)c1
cytotoxicity at 10 µM: -7.06%
